ChEMBL document CHEMBL1150326 (Bioorg Med Chem, 2008)
Calls of active or inactive are those of the source. No cut-off for these calls is given here.

Legend:
[1] = tested on: CCRF-CEM; assay: Cytotoxicity against taxol-resistant human CCRF-CEM cells after 72 hrs by XTT assay; type: functional, cell-based
In short: (§1)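 Leukaemic CCRF-CEM cells and their taxol- and vinblastine-resistant sublines exposed for 72 h. XTT assay read at 450 and 630 nm after 6 h with phenazine methosulfate-XTT at 37 °C. IC50 obtained by the median-effect principle from six or seven concentrations, in duplicate or triplicate.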

[2] = tested on: CCRF-CEM; assay: Selectivity ratio of IC50 for taxol-resistant human CCRF-CEM cells to IC50 for human CCRF-CEM cells; type: functional
In short: (§2)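 Fold resistance: IC50 in the taxol- or vinblastine-resistant CCRF-CEM subline divided by the IC50 in parent CCRF-CEM.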

[3] = tested on: MX1; assay: Cytotoxicity against human MX1 cells after 72 hrs by SRB assay; type: functional, cell-based; conditions: MX1, 72 h
In short: (§3)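 Solid tumour cells (breast MX-1, colon HCT116) exposed for 72 h. Growth measured by SRB assay. IC50 obtained by median-effect plot from six or seven concentrations, in duplicate or triplicate.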

[4] = tested on: HCT-116; assay: Cytotoxicity against human HCT116 cells after 72 hrs by SRB assay; type: functional, cell-based; conditions: HCT-116, 72 h; in short: as §3
[5] = tested on: CCRF-CEM; assay: Cytotoxicity against human CCRF-CEM cells after 72 hrs by XTT assay; type: functional, cell-based; in short: as §1
[6] = tested on: CCRF-CEM; assay: Selectivity ratio of IC50 for vinblastine-resistant human CCRF-CEM cells to IC50 for human CCRF-CEM cells; type: functional; in short: as §2
[7] = tested on: CCRF-CEM; assay: Cytotoxicity against vinblastine-resistant human CCRF-CEM cells after 72 hrs by XTT assay; type: functional, cell-based; in short: as §1
[8] = tested on: MX1; assay: Antitumor activity in human MX1 cells xenografted mouse assessed as complete tumor remission at 75 mg/kg, iv administered in Q2D x 8 schedule; type: functional, organism-based; design: dose 75 mg/kg
[9] = tested on: Mus musculus; assay: Toxicity against human MX1 cells xenografted mouse assessed as body weight loss at 75 mg/kg, iv administered in Q2D x 8 schedule; type: organism-based; design: dose 75 mg/kg, route intravenous; conditions: in vivo
[10] = Chemical stability assessed as half life at 1 mg in DMSO/Tween 80/normal saline solution; type: physicochemical
In short: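 1 mg of compound held in i.v. vehicle (DMSO/Tween 80/normal saline, 0.5:0.4:1.6 v/v/v). Degradation followed by silica TLC (CHCl3/MeOH 10:1) and confirmed by reversed-phase HPLC.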

[11] = tested on: MX1; assay: Antitumor activity in human MX1 cells xenografted mouse assessed as complete tumor remission at 30 mg/kg, iv administered in Q2D x 5 schedule; type: functional, organism-based; design: dose 30 mg/kg
[12] = tested on: Mus musculus; assay: Toxicity against human MX1 cells xenografted mouse assessed as body weight loss at 30 mg/kg, iv administered in Q2D x 5 schedule; type: organism-based; design: dose 30 mg/kg, route intravenous; conditions: in vivo
In short: (§4)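 Nude nu/nu male mice (8 weeks or older, 22 g or more) carrying xenografts, given i.v. tail-vein injections in DMSO/Tween 80/saline vehicle, n = 3. Host toxicity taken as body weight change from the initial pretreatment weight, tracked through and after dosing.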

[13] = tested on: NCI-H1299; assay: Induction of DNA interstrand cross linking in 20 Gy irradiated human H1299 cells at 200 uM after 1 hr by comet assay; type: functional
In short: (§5)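 H1299 cells (2 × 10^5) plated and grown for 32 h at 37 °C in 5% CO2, then drug-treated for 1 h. Cells given 20 Gy irradiation and embedded in 1.2% low-melting agarose for a modified comet assay under subdued light. Tail moment scored in 100 cells. Cross-linking % = [1 − (TMdi−TMcu)/(TMci−TMcu)] × 100. Three experiments, mean ± SD.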

[14] = tested on: MX1; assay: Antitumor activity in human MX1 cells xenografted mouse assessed as complete tumor remission at 50 mg/kg, iv administered in Q2D x 8 schedule; type: functional, organism-based; design: dose 50 mg/kg
[15] = tested on: MX1; assay: Antitumor activity in human MX1 cells xenografted mouse assessed as complete tumor suppression at 50 mg/kg, iv administered in Q2D x 8 schedule; type: functional, organism-based; design: dose 50 mg/kg
[16] = tested on: Mus musculus; assay: Toxicity against human MX1 cells xenografted mouse assessed as body weight loss at 50 mg/kg, iv administered in Q2D x 8 schedule; type: organism-based; design: dose 50 mg/kg, route intravenous; conditions: in vivo; in short: as §4
[17] = Stability in rat plasma assessed as half life at 5 ug/mL by HPLC; type: ADME, cell-free
In short: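 Rat plasma (100 µL, 5 µg/mL compound) deproteinised with acetonitrile (1:2), centrifuged at 10,000 g for 10 min and filtered. Analysed by HPLC on methanol:10 mM NaH2PO4 (60:40, pH 3.0) at 0.8 mL/min, UV 266 nm, quantified by peak area. Detection limit 20 ng/mL; n = 4.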

[18] = tested on: MX1; assay: Antitumor activity in human MX1 cells xenografted mouse assessed as complete tumor remission at 100 mg/kg, iv administered in Q2D x 5 schedule; type: functional, organism-based; design: dose 100 mg/kg
[19] = tested on: U-87 MG; assay: Antitumor activity in human U87 MG cells xenografted mouse at 100 mg/kg, iv administered in Q2D x 5 schedule; type: functional, organism-based; design: dose 100 mg/kg; conditions: U-87MG ATCC
[20] = tested on: Mus musculus; assay: Toxicity against human U87 MG cells xenografted mouse assessed as body weight loss at 100 mg/kg, iv administered in Q2D x 5 schedule; type: organism-based, U-87MG ATCC; design: dose 100 mg/kg, route intravenous; conditions: in vivo; in short: as §4
[21] = tested on: NCI-H1299; assay: Induction of DNA interstrand cross linking in 20 Gy irradiated human H1299 cells at 10 uM after 1 hr by comet assay; type: functional; in short: as §5
[22] = tested on: Mus musculus; assay: Toxicity against human MX1 cells xenografted mouse assessed as body weight loss at 100 mg/kg, iv administered in Q2D x 5 schedule; type: organism-based; design: dose 100 mg/kg, route intravenous; conditions: in vivo; in short: as §4
[23] = Cytotoxicity against human H1299 cells; type: functional, cell-based; conditions: NCI-H1299
[24] = Stability in mouse assessed as half life; type: ADME, organism-based; conditions: in vivo

COc1ccc(NC(=O)Nc2ccc(N(CCCl)CCCl)cc2)cc1Nc1c2ccccc2nc2ccccc12
IC50 [1]: 58.8 nM | Ratio IC50 [2]: 1.33 | IC50 [3]: 591 nM | IC50 [4]: 188 nM | IC50 [5]: 44.2 nM | Ratio IC50 [6]: 1.24 | IC50 [7]: 54.8 nM

Cc1ccc(Nc2c3ccccc3nc3ccccc23)cc1NC(=O)Nc1ccc(N(CCCl)CCCl)cc1
IC50 [1]: 34.7 nM | Ratio IC50 [2]: 2.08 | IC50 [3]: 584 nM | IC50 [4]: 264 nM | IC50 [5]: 16.7 nM | Ratio IC50 [6]: 2 | IC50 [7]: 33.4 nM

Cc1cc(NC(=O)Nc2ccc(N(CCCl)CCCl)cc2)cc(Nc2c3ccccc3nc3ccccc23)c1
IC50 [1]: 384 nM | Activity [8]: Active | Ratio IC50 [2]: 2.72 | IC50 [3]: 529 nM | Activity [9]: 10% | IC50 [4]: 816 nM | IC50 [5]: 141 nM | Ratio IC50 [6]: 4.2 | IC50 [7]: 593 nM

COc1ccc(Nc2c3ccccc3nc3ccccc23)cc1NC(=O)Nc1ccc(N(CCCl)CCCl)cc1
IC50 [1]: 33.8 nM | Ratio IC50 [2]: 4.39 | IC50 [3]: 1200 nM | IC50 [4]: 256 nM | IC50 [5]: 7.7 nM | Ratio IC50 [6]: 7.13 | IC50 [7]: 54.9 nM

Cc1cccc2c(Nc3cc(CO)cc(NC(=O)Nc4ccc(N(CCCl)CCCl)cc4)c3)c3ccccc3nc12
IC50 [1]: 394 nM | Ratio IC50 [2]: 12.7 | half-life [10]: 59 days | IC50 [3]: 125 nM | IC50 [4]: 263 nM | IC50 [5]: 31.1 nM | Ratio IC50 [6]: 57.5 | Activity [11]: Active | Activity [12]: 10% | IC50 [7]: 1790 nM

N[C@@H](Cc1ccc(N(CCCl)CCCl)cc1)C(=O)O [MELPHALAN]
Activity [13]: 47.3%

COc1cc(NC(=O)Nc2ccc(N(CCCl)CCCl)cc2)cc(Nc2c3ccccc3nc3ccccc23)c1
IC50 [1]: 50.4 nM | Ratio IC50 [2]: 1.34 | IC50 [3]: 1110 nM | IC50 [4]: 496 nM | IC50 [5]: 37.5 nM | Ratio IC50 [6]: 1.46 | IC50 [7]: 54.8 nM

O=C(Nc1ccc(N(CCCl)CCCl)cc1)Nc1cc(CO)cc(Nc2c3ccccc3nc3ccccc23)c1
Activity [14]: inactive | IC50 [1]: 17200 nM | Ratio IC50 [2]: 304 | Activity [15]: Active | half-life [10]: 55 days | IC50 [3]: 369 nM | IC50 [4]: 216 nM | Activity [16]: 10%

Cc1ccc(Nc2c3ccccc3nc3c(C)cccc23)cc1NC(=O)Nc1ccc(N(CCCl)CCCl)cc1
IC50 [1]: 91.8 nM | half-life at 5 ug/mL [17]: 2.26 days | Activity [18]: Active | Ratio IC50 [2]: 1.18 | half-life [10]: 55 days | IC50 [3]: 240 nM | IC50 [4]: 437 nM | IC50 [5]: 77.8 nM | Ratio IC50 [6]: 1.64 | Activity [19]: Active | Activity [20]: 15% | Activity [21]: 39.2% | Activity [22]: 10% | IC50 [7]: 128 nM | IC50 [23]: 510 nM

CC(=O)O[C@H]1C(=O)[C@@]2(C)[C@H]([C@H](OC(=O)c3ccccc3)[C@]3(O)C[C@H](OC(=O)[C@H](O)[C@@H](NC(=O)c4ccccc4)c4ccccc4)C(C)=C1C3(C)C)[C@]1(OC(C)=O)CO[C@@H]1C[C@@H]2O [PACLITAXEL]
Ratio IC50 [2]: 330 | IC50 [3]: 35 nM | IC50 [4]: 1.3 nM | IC50 [5]: 1.3 nM | Ratio IC50 [6]: 980 | IC50 [7]: 1270 nM

O=C(Nc1ccc(N(CCCl)CCCl)cc1)Nc1c2ccccc2nc2ccccc12
IC50 [1]: 385 nM | Ratio IC50 [2]: 1.68 | IC50 [3]: 810 nM | IC50 [4]: 900 nM | IC50 [5]: 229 nM | Ratio IC50 [6]: 1.65 | IC50 [7]: 378 nM

COc1cc(NC(=O)Nc2ccc(N(CCCl)CCCl)cc2)cc(Nc2c3ccccc3nc3c(C)cccc23)c1
IC50 [1]: 49.8 nM | Ratio IC50 [2]: 1.68 | IC50 [3]: 868 nM | IC50 [4]: 242 nM | IC50 [5]: 29.6 nM | Ratio IC50 [6]: 1.46 | IC50 [7]: 43.3 nM

COc1cc(NC(=O)Nc2ccc(N(CCCl)CCCl)cc2)cc(Nc2c3ccccc3nc3c(C(=O)NCCN(C)C)cccc23)c1
IC50 [1]: 30.2 nM | Ratio IC50 [2]: 2.29 | IC50 [3]: 638 nM | IC50 [4]: 110 nM | IC50 [5]: 13.2 nM | Ratio IC50 [6]: 72 | IC50 [7]: 951 nM

Cc1ccc(NC(=O)Nc2ccc(N(CCCl)CCCl)cc2)cc1Nc1c2ccccc2nc2c(C)cccc12
IC50 [1]: 23 nM | Ratio IC50 [2]: 2.02 | IC50 [3]: 589 nM | IC50 [4]: 158 nM | IC50 [5]: 11.4 nM | Ratio IC50 [6]: 2.15 | IC50 [7]: 24.5 nM

Cc1ccc(NC(=O)Nc2ccc(N(CCCl)CCCl)cc2)cc1Nc1c2cccc(C)c2nc2c(C(=O)NCCN(C)C)cccc12
IC50 [1]: 176 nM | Ratio IC50 [2]: 14.7 | IC50 [3]: 60.1 nM | IC50 [4]: 60 nM | IC50 [5]: 11.9 nM | Ratio IC50 [6]: 25.4 | IC50 [7]: 303 nM

COc1ccc(Nc2c3ccccc3nc3c(C)cccc23)cc1NC(=O)Nc1ccc(N(CCCl)CCCl)cc1
IC50 [1]: 11.5 nM | Ratio IC50 [2]: 1.25 | IC50 [3]: 367 nM | IC50 [4]: 74.9 nM | IC50 [5]: 9.2 nM | Ratio IC50 [6]: 2.76 | IC50 [7]: 24.6 nM

OCc1cc(Nc2c3ccccc3nc3ccccc23)cc(OCCN(CCCl)CCCl)c1
half-life [24]: < 0.0174 days | IC50 [1]: 3.2 nM | Ratio IC50 [2]: 0.96 | IC50 [4]: 6.5 nM | IC50 [5]: 3.33 nM | Ratio IC50 [6]: 3.84 | IC50 [7]: 12.8 nM

COc1ccc(NC(=O)Nc2ccc(N(CCCl)CCCl)cc2)cc1Nc1c2ccccc2nc2c(C)cccc12
IC50 [1]: 57.4 nM | Ratio IC50 [2]: 1.93 | IC50 [3]: 1810 nM | IC50 [4]: 571 nM | IC50 [5]: 29.7 nM | Ratio IC50 [6]: 1.3 | IC50 [7]: 30.6 nM

CC[C@]1(O)C[C@@H]2CN(CCc3c([nH]c4ccccc34)[C@@](C(=O)OC)(c3cc4c(cc3OC)N(C)[C@H]3[C@@](O)(C(=O)OC)[C@H](OC(C)=O)[C@]5(CC)C=CCN6CC[C@]43[C@@H]65)C2)C1 [VINBLASTINE]
IC50 [3]: 2.9 nM | IC50 [4]: 1.8 nM
